The list is not random: actives were taken first. Their share in the collection is about 2.2%.
PPC-1+TRAIL kill: kills PPC-1 cancer cells in the presence of TRAIL. PPC-1 cells + TRAIL, ATPLite viability luminescence. cell killing (% activity), % at 4 µM or 5 µM. 0.41% of 220,000 active. AID 1443;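 active = cell killing above 50% in the first pass at 4 µM, then a duplicate retest at 5 µM averaging 50% or more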;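 also: plate controls were cells with TRAIL plus DMSO for no effect and medium-only wells lacking cells for full effect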
NF-kB neuron act: NF-kB expression increase, human neuronal cells. NF-kB reporter expression; hits give high values. fold change at 12.5 µM. 1.6% of 190,000 active. AID 1239; in the data active = fold change above about 3.3
FLuc inhib CS: counter-screen for luciferase assay inhibitors: firefly luciferase inhibition; ATPLite firefly luciferase biochemical luminescence, 10 min; inhibition, % at 10 µM; P08659; 1.5% of 200,000 active;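 active = inhibition above about 50% when tested at 10 µM, limit read from the data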
Target sequence (P08659 whole entry, looked up): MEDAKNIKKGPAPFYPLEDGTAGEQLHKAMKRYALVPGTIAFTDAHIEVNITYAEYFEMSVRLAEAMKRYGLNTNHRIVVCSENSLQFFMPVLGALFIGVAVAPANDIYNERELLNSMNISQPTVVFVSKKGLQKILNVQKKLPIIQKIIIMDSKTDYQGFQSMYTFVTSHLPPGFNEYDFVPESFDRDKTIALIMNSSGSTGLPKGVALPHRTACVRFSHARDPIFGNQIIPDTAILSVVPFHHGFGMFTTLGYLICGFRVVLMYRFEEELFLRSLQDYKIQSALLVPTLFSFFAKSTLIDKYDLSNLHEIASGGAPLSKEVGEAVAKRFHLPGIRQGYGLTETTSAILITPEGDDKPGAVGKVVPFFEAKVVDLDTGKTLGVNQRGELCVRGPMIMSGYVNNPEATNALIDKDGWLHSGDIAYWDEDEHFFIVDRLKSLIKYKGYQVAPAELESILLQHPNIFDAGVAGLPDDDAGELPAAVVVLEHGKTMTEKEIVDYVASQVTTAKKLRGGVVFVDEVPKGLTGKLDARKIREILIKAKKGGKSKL
APP 5'UTR act: APP 5'UTR luciferase reporter activation; SH-SY5Y APP 5'UTR luciferase reporter, luminescence; zero percent = DMSO vehicle wells; activation, % at 2 µM; 1% of 190,000 active;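 active = activation above a set limit, based on mean plus 3 SD of controls, cut at about 140% in these data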
C8 TRAIL sens: sensitizes caspase-8 expressing cells to TRAIL; 1% of 360,000 active; AID 624354; NB7+C8 cells + TRAIL, ATPlite viability luminescence; inhibition (viability loss, TRAIL sensitization), % at 10 µM;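 active = compounds causing at least 50% loss of cell viability in the single-dose screen, relative to plate controls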
FLuc act counter: firefly luciferase counter-screen for stimulation assays; 200,000 tested, under 10 active; activation factor at 10 µM; ATPlite luciferase biochemical, luminescence, 10 min; 0 = ATP-free wells, 1 = DMSO control; P08659;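 active = luciferase activation factor, scaled between plate controls, of at least 2 with compound at 10 µM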
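System: cell-free luciferase reagent; medium: PBS as buffer for the ATP substrate; doses: test compounds dosed from 2 mM stocks in 100% DMSO; incubation: 10 min, room temperature; measured by: luminescence from luciferase reaction; read-out: luciferase activation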
PPC1 cytotox: kills PPC-1 cells. shares compounds with PPC-1+TRAIL kill. PPC-1 viability, ATPlite luminescence, overnight. cytotoxicity, % at 5 µM. 50% of 1,200 active. AID 1447;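 active = reconfirmed compounds whose average cytotoxicity reaches 50% or more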;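 also: 0% = DMSO-treated cells and 100% = wells holding medium but no cells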
Numbers without * were called inactive.

`CC(C)Cc1cc(C(=O)Nc2cccc(O)c2)no1` gave PPC-1+TRAIL kill 63.0*, C8 TRAIL sens 63.5* and PPC1 cytotox 61.2*.
CCCNC(=O)C1(C)CCCN(C(=O)c2cccc(C(F)(F)F)c2)C1 (stereo not given) was read as C8 TRAIL sens 1.6.
Screening Cc1ccc(-c2nnc(Nc3ccccc3)o2)cc1 returned PPC-1+TRAIL kill 83.5*, NF-kB neuron act 3.27, FLuc inhib CS 88.2*, APP 5'UTR act 98.7, C8 TRAIL sens 80.6*, FLuc act counter 0.1 and PPC1 cytotox 85.0*.
Screening C[C@@H](c1ccccc1)N1C[C@@H](COCc2ccccc2)Oc2cc(N3CCC[C@H]3C(N)=O)ccc2S1(=O)=O returned C8 TRAIL sens -1.2.
`c1cc2c(cc1C1=NNC(=NC3CC3)SC1)OCCO2` gave PPC-1+TRAIL kill 88.6*, NF-kB neuron act 0.26, FLuc inhib CS 96.3*, APP 5'UTR act -51.0, C8 TRAIL sens 91.7*, FLuc act counter 0 and PPC1 cytotox 87.5*.
For O=C(Nc1ccc([N+](=O)[O-])cc1)C(=O)Nc1cccc(C(=O)O)c1 the results were PPC-1+TRAIL kill 74.8*, C8 TRAIL sens 85.9* and PPC1 cytotox 69.8*.
`CCOC(=O)c1c(C)c(C(=O)Nc2ccc3c(c2)OCCO3)c(C)n1C` gave PPC-1+TRAIL kill 10.1, NF-kB neuron act 1.04, FLuc inhib CS 0.6, APP 5'UTR act -7.3, C8 TRAIL sens 15.5 and FLuc act counter 1.
Screening Cc1ccccc1-c1nc(-c2ccccn2)no1 returned PPC-1+TRAIL kill 83.5*, NF-kB neuron act 1.16, FLuc inhib CS 95.1*, APP 5'UTR act 90.5, C8 TRAIL sens 87.4*, FLuc act counter 0 and PPC1 cytotox 80.3*.
Cc1cc(N)c2cc(NC(=O)/C=C/c3ccccc3Cl)ccc2n1 was read as PPC-1+TRAIL kill 97.5*, C8 TRAIL sens 95.0* and PPC1 cytotox 96.8*.
CC(=O)OC[C@]1(OC(C)=O)C[C@@]23CC[C@H]4[C@@](C)(CCC[C@@]4(C)C(=O)O)[C@@H]2CC[C@@H]1C3 was read as PPC-1+TRAIL kill -7.9, NF-kB neuron act 1.07, FLuc inhib CS -2.7, APP 5'UTR act 1.4, C8 TRAIL sens 5.1 and FLuc act counter 1.
O=C(Nc1ccc2c(c1)nc1n2CCSC1)c1ccco1 was read as PPC-1+TRAIL kill 59.5*, NF-kB neuron act 2.82, FLuc inhib CS 86.7*, APP 5'UTR act 110.2, C8 TRAIL sens 72.0*, FLuc act counter 0.1 and PPC1 cytotox 58.5*.
For CCN(CC)c1ccc2cc(-c3nnc(-c4ccccc4)o3)c(=O)oc2c1 the results were PPC-1+TRAIL kill 11.4, NF-kB neuron act 1.3, FLuc inhib CS 4.6, APP 5'UTR act 19.3, C8 TRAIL sens 25.8 and FLuc act counter 1.
For c1ccc(-c2nc3ccccc3[nH]2)nc1 the results were PPC-1+TRAIL kill 22.8, NF-kB neuron act 2.65, FLuc inhib CS 46.5, APP 5'UTR act 85.1, C8 TRAIL sens 18.3 and FLuc act counter 0.5.
`CCOC(=O)c1cnc(Nc2nc3ccccc3o2)nc1C` gave PPC-1+TRAIL kill 80.5*, NF-kB neuron act 3.47*, FLuc inhib CS 91.4*, APP 5'UTR act 104.4, C8 TRAIL sens 88.1*, FLuc act counter 0.1 and PPC1 cytotox 78.9*.
CCCCC[C@H](C)N1C[C@H](COCc2ccccc2)Oc2cc(N3CC[C@@H](N(C)C)C3)ccc2S1(=O)=O was read as C8 TRAIL sens 28.0.
Screening O=C(CSCSCC(=O)Nc1ccc2c(c1)OCO2)Nc1ccc2c(c1)OCO2 returned PPC-1+TRAIL kill 17.1, NF-kB neuron act 1.27, FLuc inhib CS 11.5, APP 5'UTR act -2.8, C8 TRAIL sens 7.8 and FLuc act counter 0.9.
COc1cc(/C=N/Nc2nn3cnnc3c3ccccc23)ccc1O was read as PPC-1+TRAIL kill 78.7*, NF-kB neuron act 0.75, FLuc inhib CS 93.9*, APP 5'UTR act 2.9, C8 TRAIL sens 77.6*, FLuc act counter 0.1 and PPC1 cytotox 76.6*.
CCOC(=O)N=Nc1c2ccccc2c2nc3no[nH]c3nc12 was read as PPC-1+TRAIL kill 83.1*, NF-kB neuron act 0.09, FLuc inhib CS -5.7, APP 5'UTR act -93.8, C8 TRAIL sens 96.2*, FLuc act counter 1.1 and PPC1 cytotox 81.2*.
Screening Cc1cc(/C=C2/C(=O)NN(c3ccccc3)C2=O)c(C)n1-c1cccc(O)c1 returned PPC-1+TRAIL kill 81.2*, NF-kB neuron act 0.92, FLuc inhib CS 93.8*, APP 5'UTR act 180.9*, C8 TRAIL sens 84.5*, FLuc act counter 0.1 and PPC1 cytotox 82.9*.
Screening O=C(NCCO)c1cccc(-c2cnc3cccnn23)c1 returned C8 TRAIL sens -12.4.
For CCCC(=O)N1CCc2cc(-c3nc(N)sc3C)ccc21 the results were PPC-1+TRAIL kill 12.4, NF-kB neuron act 2.04, FLuc inhib CS 15.0, APP 5'UTR act 42.5, C8 TRAIL sens 8.5 and FLuc act counter 0.8.
Cc1ccnc(NC(=O)/C=C/c2ccccc2Cl)c1 was read as PPC-1+TRAIL kill 27.5, NF-kB neuron act 8.67*, FLuc inhib CS 76.5*, APP 5'UTR act 185.6*, C8 TRAIL sens 54.9*, FLuc act counter 0.2 and PPC1 cytotox 22.0.
Fc1ccc(-c2csc(N3CCOCC3)n2)cc1 was read as PPC-1+TRAIL kill -7.5 and C8 TRAIL sens -5.9.
`CC(=O)c1cccc(NC(=O)C2Cc3c(-c4cccc(C(C)=O)c4)ccnc3O2)c1` (stereo not given) gave C8 TRAIL sens 12.7.
For CCn1c(O)c(/C=C2\C=Nc3ccccc32)sc1=Nc1ccc(C)cc1 the results were PPC-1+TRAIL kill 5.4, NF-kB neuron act 1.25, FLuc inhib CS -3.3, APP 5'UTR act 16.0, C8 TRAIL sens 0.7 and FLuc act counter 1.
For COc1cc(OC)cc(C(=O)O/N=C(\N)c2ccncc2)c1 the results were PPC-1+TRAIL kill 8.8, NF-kB neuron act 1.35, FLuc inhib CS 4.4, APP 5'UTR act 13.4, C8 TRAIL sens -8.9 and FLuc act counter 1.
Screening Cc1ccc(C(=O)NCc2ccc(F)cc2)s1 returned C8 TRAIL sens -13.9.
`O=C(N/N=C/c1ccc(O)cc1)c1cccc(C(F)(F)F)c1` gave PPC-1+TRAIL kill -4.2, NF-kB neuron act 1.16, FLuc inhib CS -5.7, APP 5'UTR act -7.8, C8 TRAIL sens 5.9 and FLuc act counter 1.1.
Screening CC(=O)Nc1ccc(NC2=C/C(=N/S(=O)(=O)c3cccs3)c3ccccc3C2=O)cc1 returned PPC-1+TRAIL kill 73.3*, NF-kB neuron act 0.16, FLuc inhib CS 13.8, APP 5'UTR act -34.9, C8 TRAIL sens 83.6*, FLuc act counter 0.9 and PPC1 cytotox 74.5*.
For CCCCOCCCNC(=O)C[C@@H]1C[C@@]2(C(=O)OCC)CCCC=C2N(Cc2ccc3c(c2)OCO3)C1=O the results were C8 TRAIL sens -13.1.
`CC1CCc2nc(NC(=O)c3ccco3)sc2C1` (stereo not given) gave PPC-1+TRAIL kill 79.9*, NF-kB neuron act 1.78, FLuc inhib CS 93.4*, APP 5'UTR act 39.3, C8 TRAIL sens 84.0*, FLuc act counter 0.1 and PPC1 cytotox 76.8*.
CCc1nc2c(OCc3ccc(Cl)cc3Cl)cccn2c1N(C)C(=O)CC(C)C was read as C8 TRAIL sens 5.3.

High-throughput results from PubChem.
